{"data": "Measured values pooled from the literature", "organism": "Mycobacterium tuberculosis", "read-out": "microbial growth", "note": "Compare with care: the assays were run in different laboratories."}
{"SMILES": "CC(=O)[C@]1(O)Cc2c(O)c3c(c(O)c2[C@@H](O[C@H]2C[C@H](N)[C@H](O)[C@H](C)O2)C1)C(=O)c1ccccc1C3=O", "assay": "resazurin", "test system": "H37RV", "quantity": "MIC", "value": "80 µM"}
{"SMILES": "Nc1nc(-c2cccc(-c3ccccc3)c2)nc2c1ncn2[C@@H]1O[C@H](COS(=O)(=O)NC(=O)c2ccccc2O)[C@@H](O)[C@H]1O", "test system": "H37RV", "setting": "pH 6.6", "quantity": "MIC99", "value": "25 to 50 µM"}
{"SMILES": "CCOC(=O)c1c(NC(=O)c2c(F)c(F)c(F)c(F)c2F)sc2c1CCN(CC)C2", "assay": "resazurin", "test system": "H37RV", "quantity": "IC50", "value": "650 nM"}
{"SMILES": "COc1cccc2c1C(=O)c1c(O)c3c(c(O)c1C2=O)C[C@@](O)(C(C)=O)C[C@@H]3O[C@H]1C[C@H](N)[C@H](O)[C@H](C)O1", "assay": "resazurin", "test system": "H37RV", "quantity": "MIC", "value": "1.25 µM"}
{"SMILES": "Nc1nc(-c2ccc(-c3ccccc3)cc2)nc2c1ncn2[C@@H]1O[C@H](COS(=O)(=O)NC(=O)c2ccccc2O)[C@@H](O)[C@H]1O", "test system": "H37RV", "setting": "pH 6.6", "quantity": "MIC99", "value": "25 to 50 µM"}
{"SMILES": "Nc1sc2c(c1C(=O)NC13CC4CC(CC(C4)C1)C3)CCCC2", "assay": "resazurin", "test system": "H37RV", "quantity": "MIC", "value": "> 300 µM"}
{"SMILES": "Cc1cc2nc(C(=O)N(C)C)cc(-c3ccccc3Cl)c2c(C)c1-c1ccncc1", "test system": "H37RV", "quantity": "MIC90", "value": "20 µM"}
{"SMILES": "CO[C@H]1/C=C/O[C@@]2(C)Oc3c(C)c(O)c4c(O)c(c(/C=N/N5CCN(C)CC5)c(O)c4c3C2=O)NC(=O)/C(C)=C\\C=C\\[C@H](C)[C@H](O)[C@@H](C)[C@@H](O)[C@@H](C)[C@H](OC(C)=O)[C@@H]1C", "assay": "resazurin", "test system": "ATCC27294 H37RV", "setting": "7 days", "quantity": "MIC", "value": "0.06 µg/mL"}
{"SMILES": "CCOC(=O)c1c(NC(=O)c2c(F)c(F)c(F)c(F)c2F)sc2c1CCN(C(=O)OC(C)(C)C)C2", "assay": "resazurin", "test system": "H37RV", "quantity": "MIC", "value": "< 100 µM"}
{"SMILES": "O=C(Nc1cc2nc(C3CCCCC3)[nH]c2cc1N1CCCC1)OCc1ccccc1", "assay": "resazurin", "test system": "H37RV", "quantity": "MIC99", "value": "1.56 µg/mL"}
{"SMILES": "Nc1sc2c(c1C(=O)O)CCN(C(=O)OCc1ccccc1)C2", "assay": "resazurin", "test system": "H37RV", "quantity": "MIC", "value": "> 300 µM"}
{"SMILES": "Cc1cccc(C)c1-c1ccnc2cc(C)c(-c3ccc(CN4CCOCC4)cc3)c(C)c12", "test system": "H37RV", "quantity": "MIC90", "value": "5 µM"}
{"SMILES": "CCCCOC(=O)Nc1cc2nc(C3CCCCC3)[nH]c2cc1N1CCCC1", "assay": "resazurin", "test system": "H37RV", "quantity": "MIC99", "value": "0.39 µg/mL"}
{"SMILES": "[H]/N=C(/N)N[C@H]1[C@H](O)[C@@H](O)[C@H](O[C@@H]2O[C@@H](C)[C@](O)(C=O)[C@H]2O[C@@H]2O[C@@H](CO)[C@H](O)[C@@H](O)[C@@H]2NC)[C@@H](N/C(N)=N\\[H])[C@@H]1O", "assay": "disc diffusion", "test system": "ATCC25177", "setting": "5 µg/disc, 12 days", "quantity": "inhibition zone", "value": "30 mm"}
{"SMILES": "Cc1cc2nc(C(=O)O)cc(-c3ccccc3Cl)c2c(C)c1-c1ccncc1", "test system": "H37RV", "quantity": "MIC90", "value": "80 µM"}
